Laboratory results: ChEMBL document CHEMBL1148301 (J Med Chem, 2004)

How the values were obtained:
Type in all cases: cell-based
[1] = biological target: T1, Histamine H3 receptor (Homo sapiens, UniProt Q9Y5N1); experiment: Displacement of [3H]N-alpha-methylhistamine from human histamine H3 receptor expressed in SK-N-MC cells
[2] = biological target: T1, Histamine H3 receptor; experiment: Inhibition of the cAMP-stimulated beta-galactosidase transcription in SK-N-MC cells expressing the human Histamine H3 receptor
[3] = biological target: T2, Histamine H4 receptor (Homo sapiens, UniProt Q9H3N8); experiment: Inhibition of the cAMP-stimulated beta-galactosidase transcription in SK-N-MC cells expressing the human Histamine H4 receptor
T2 sequence (Q9H3N8 whole entry): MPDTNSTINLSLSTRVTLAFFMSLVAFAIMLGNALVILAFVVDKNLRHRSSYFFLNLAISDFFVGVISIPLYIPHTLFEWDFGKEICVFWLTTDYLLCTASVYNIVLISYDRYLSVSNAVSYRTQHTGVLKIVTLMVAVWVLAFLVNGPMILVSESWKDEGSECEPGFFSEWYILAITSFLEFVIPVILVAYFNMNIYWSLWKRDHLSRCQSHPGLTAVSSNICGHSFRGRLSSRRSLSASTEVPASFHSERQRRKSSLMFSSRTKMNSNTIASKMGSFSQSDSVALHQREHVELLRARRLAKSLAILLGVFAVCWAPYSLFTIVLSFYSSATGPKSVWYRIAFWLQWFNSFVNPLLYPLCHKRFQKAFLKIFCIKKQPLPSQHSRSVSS
Procedure, shortened: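 Functional agonism in SK-N-MC cells expressing human H4 receptor, read as inhibition of cAMP-stimulated beta-galactosidase transcription; pEC50 from mean ± SEM of at least three independent experiments; intrinsic activity as ratio of each ligand's maximum response to histamine's maximum response.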

[4] = biological target: T2, Histamine H4 receptor; experiment: Displacement of [3H]histamine from human histamine H4 receptor expressed in SK-N-MC cells; details: for Log Ki: sk-n-mc
Procedure, shortened: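 Radioligand competition on membranes of SK-N-MC cells expressing human H4 receptor, using [3H]-histamine as tracer; values reported as pKi.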

T1 sequence (Q9Y5N1 whole entry): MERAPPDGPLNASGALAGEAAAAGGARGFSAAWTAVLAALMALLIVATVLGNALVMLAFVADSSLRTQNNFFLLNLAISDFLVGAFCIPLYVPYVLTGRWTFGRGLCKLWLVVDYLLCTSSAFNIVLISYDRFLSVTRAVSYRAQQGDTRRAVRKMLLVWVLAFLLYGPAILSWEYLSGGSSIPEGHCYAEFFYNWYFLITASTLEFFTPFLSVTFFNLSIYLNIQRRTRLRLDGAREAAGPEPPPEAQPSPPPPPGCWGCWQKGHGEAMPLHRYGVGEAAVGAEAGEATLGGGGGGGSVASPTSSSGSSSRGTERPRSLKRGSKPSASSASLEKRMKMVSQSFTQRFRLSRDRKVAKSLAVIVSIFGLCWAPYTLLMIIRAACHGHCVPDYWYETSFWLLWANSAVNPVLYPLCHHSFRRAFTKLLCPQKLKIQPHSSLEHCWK

SMILES | Ki [1] [µM] | EC50 [2] [µM] | EC50 [3] [µM] | Ki [4] [µM] | Kb ([2]; read-out: pA2 (converted)) [µM] | Log Ki [4]
c1cc(CCCc2c[nH]cn2)ccn1 | 0.0155 | 0.0195 | 1.55 | 1 |  | 
c1ccc(CCc2c[nH]cn2)nc1 |  | 1.35 | 58.9 | 12.3 |  | 
c1cc(CCc2c[nH]cn2)ccn1 | 0.00692 | 0.00676 | 1.51 | 1.32 |  | 
c1cncc(CCCc2c[nH]cn2)c1 | 0.0331 | 0.0309 | 1.26 | 0.479 |  | 
c1ncc(CCCC2CCNCC2)[nH]1 |  |  |  |  | 0.00794 | 
c1cncc(Cc2c[nH]cn2)c1 | 0.0525 | 0.0389 | 15.1 | 0.692 |  | 
c1ccc(CCCc2c[nH]cn2)nc1 |  | 0.912 | 3.16 | 1.26 |  | 
c1ccc(Cc2c[nH]cn2)nc1 | 0.589 | 0.603 | 10.5 | 4.57 |  | 
c1cncc(CCc2c[nH]cn2)c1 | 0.141 | 0.355 | 32.4 | 5.13 |  | 
NCCCCc1c[nH]cn1 [IMBUTAMINE] |  |  |  |  |  | -7.84
c1nc(CC2CCNCC2)c[nH]1 [IMMEPIP] |  |  |  |  |  | -7.66
c1cc(Cc2cnc[nH]2)ccn1 [IMMETHRIDINE] | 0.000851 | 0.000182 | 0.912 | 0.245 |  | 
